Experimental data taken from ChEMBL document CHEMBL3875159, “High-affinity small molecular blockers of mixed lineage leukemia 1 (MLL1)-WDR5 interaction inhibit MLL1 complex H3K4 methyltransferase activity” (Eur J Med Chem, 2016).
Blank lines part the entries; values can stand above or below the compound they belong to. Calls of active or inactive are those of the source. No cut-off for these calls is given here.

Columns and labels:
[1] = target: T1, WD repeat-containing protein 5 (Homo sapiens, UniProt P61964); assay: Inhibition of 10mer-Thr-FAM probe binding to human WDR5 after 2 hrs by fluorescence polarization assay
[2] = target: T1, WD repeat-containing protein 5; assay: Binding affinity to human WDR5 by isothermal titration calorimetry
[3] = Antiproliferative activity against human MV4-11 cells harboring MLL-AF4 fusion protein after 72 hrs by CCK8 assay; assay type: functional, cell-based; conditions: MV4-11, 72 h
[4] = target: MLL1/ASH2L/RBBP5/WDR5 complex (Homo sapiens, UniProt P61964+Q03164+Q15291+Q9UBL3); assay: Inhibition of recombinant MLL1/ASH2L/RBBP5/WDR5 complex histone methyltransferase activity (unknown origin) by AlphaScreen assay; assay type: protein-complex assay
[5] = system: MV4-11; assay: Induction of apoptosis in human MV4-11 cells harboring MLL-AF4 fusion protein assessed as early apoptotic cells at 2.5 uM after 72 hrs by Annexin-V/propidium iodide staining based flow cytometry (reference value: 4.45%); assay type: functional
[6] = target: T2, Histone-lysine N-methyltransferase 2A/WDR5 (Homo sapiens) (UniProt P61964+Q03164); assay: Inhibition of MLL1-WDR5 protein-protein interaction in human MV4-11 cells harboring MLL-AF4 fusion protein assessed as inhibition of Meis-1 gene expression at 2.5 uM after 7 days by RT-PCR method relative to control; assay type: cell-based
Summary of the method: (§1)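 MV4-11 cells treated for 7 days at 0.625, 1.25, 2.5 and 10 μM, with a DMSO control. Hoxa9 and Meis-1 expression was measured by RT-PCR and compared with the untreated blank control group (*p < 0.05, **p < 0.01).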

[7] = system: MV4-11; assay: Induction of apoptosis in human MV4-11 cells harboring MLL-AF4 fusion protein assessed as late apoptotic cells at 5 uM after 72 hrs by Annexin-V/propidium iodide staining based flow cytometry (reference value: 21.6%); assay type: functional
[8] = target: T2, Histone-lysine N-methyltransferase 2A/WDR5 (Homo sapiens); assay: Inhibition of MLL1-WDR5 protein-protein interaction in human MV4-11 cells harboring MLL-AF4 fusion protein assessed as inhibition of MLL1 histone methyltransferase activity by measuring reduction in H3K4me2 level after 7 days by Western blot method; assay type: cell-based
Summary of the method: (§2)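 MV4-11 cells were exposed to a range of concentrations for 7 days. H3K4me1 and H3K4me2 were detected by western blotting with β-actin as loading control.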

[9] = target: T2, Histone-lysine N-methyltransferase 2A/WDR5 (Homo sapiens); assay: Inhibition of MLL1-WDR5 protein-protein interaction in human MV4-11 cells harboring MLL-AF4 fusion protein assessed as inhibition of MLL1 histone methyltransferase activity by measuring reduction in H3K4me1 level at 5 uM after 7 days by Western blot method; assay type: cell-based; summary of the method: as §2
[10] = target: T2, Histone-lysine N-methyltransferase 2A/WDR5 (Homo sapiens); assay: Inhibition of MLL1-WDR5 protein-protein interaction in human MV4-11 cells harboring MLL-AF4 fusion protein assessed as inhibition of Meis-1 gene expression after 7 days by RT-PCR method; assay type: cell-based
Summary of the method: (§3)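 MV4-11 cells were treated with DMSO or 0.625, 1.25, 2.5 or 10 μM compound for 7 days. Hoxa9 and Meis-1 expression was measured by RT-PCR against DMSO control. Significance was tested versus the nontreated blank control.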

[11] = system: MV4-11; assay: Induction of apoptosis in human MV4-11 cells harboring MLL-AF4 fusion protein assessed as late apoptotic cells at 2.5 uM after 72 hrs by Annexin-V/propidium iodide staining based flow cytometry (reference value: 21.6%); assay type: functional
[12] = system: MV4-11; assay: Induction of apoptosis in human MV4-11 cells harboring MLL-AF4 fusion protein assessed as early apoptotic cells at 5 uM after 72 hrs by Annexin-V/propidium iodide staining based flow cytometry (reference value: 4.45%); assay type: functional
[13] = system: MV4-11; assay: Induction of apoptosis in human MV4-11 cells harboring MLL-AF4 fusion protein assessed as viable cells at 5 uM after 72 hrs by Annexin-V/propidium iodide staining based flow cytometry (reference value: 73.8%); assay type: functional; conditions: MV4-11, 72 h, read-out: Activity
[14] = system: MV4-11; assay: Induction of apoptosis in human MV4-11 cells harboring MLL-AF4 fusion protein assessed as late apoptotic cells at 10 uM after 72 hrs by Annexin-V/propidium iodide staining based flow cytometry (reference value: 21.6%); assay type: functional
[15] = system: MV4-11; assay: Induction of apoptosis in human MV4-11 cells harboring MLL-AF4 fusion protein assessed as necrotic cells at 2.5 uM after 72 hrs by Annexin-V/propidium iodide staining based flow cytometry (reference value: 0.15%); assay type: functional
[16] = target: T2, Histone-lysine N-methyltransferase 2A/WDR5 (Homo sapiens); assay: Inhibition of MLL1-WDR5 protein-protein interaction in human MV4-11 cells harboring MLL-AF4 fusion protein assessed as inhibition of Meis-1 gene expression at 10 uM after 7 days by RT-PCR method relative to control; assay type: cell-based; summary of the method: as §3
[17] = target: T2, Histone-lysine N-methyltransferase 2A/WDR5 (Homo sapiens); assay: Inhibition of MLL1-WDR5 protein-protein interaction in human MV4-11 cells harboring MLL-AF4 fusion protein assessed as inhibition of Hoxa9 gene expression after 7 days by RT-PCR method; assay type: cell-based; summary of the method: as §3
[18] = system: MV4-11; assay: Induction of apoptosis in human MV4-11 cells harboring MLL-AF4 fusion protein after 72 hrs by Annexin-V/propidium iodide staining based flow cytometry; assay type: functional, cell-based
[19] = system: MV4-11; assay: Induction of apoptosis in human MV4-11 cells harboring MLL-AF4 fusion protein assessed as viable cells at 10 uM after 72 hrs by Annexin-V/propidium iodide staining based flow cytometry (reference value: 73.8%); assay type: functional; conditions: MV4-11, 72 h, read-out: Activity
[20] = system: MV4-11; assay: Induction of apoptosis in human MV4-11 cells harboring MLL-AF4 fusion protein assessed as viable cells at 2.5 uM after 72 hrs by Annexin-V/propidium iodide staining based flow cytometry (reference value: 73.8%); assay type: functional; conditions: MV4-11, 72 h, read-out: Activity
[21] = system: MV4-11; assay: Induction of apoptosis in human MV4-11 cells harboring MLL-AF4 fusion protein assessed as necrotic cells at 10 uM after 72 hrs by Annexin-V/propidium iodide staining based flow cytometry (reference value: 0.15%); assay type: functional
[22] = system: MV4-11; assay: Induction of apoptosis in human MV4-11 cells harboring MLL-AF4 fusion protein assessed as early apoptotic cells at 10 uM after 72 hrs by Annexin-V/propidium iodide staining based flow cytometry (reference value: 4.45%); assay type: functional
[23] = system: MV4-11; assay: Induction of apoptosis in human MV4-11 cells harboring MLL-AF4 fusion protein assessed as necrotic cells at 5 uM after 72 hrs by Annexin-V/propidium iodide staining based flow cytometry (reference value: 0.15%); assay type: functional
[24] = target: T2, Histone-lysine N-methyltransferase 2A/WDR5 (Homo sapiens); assay: Inhibition of MLL1-WDR5 protein-protein interaction in human MV4-11 cells harboring MLL-AF4 fusion protein assessed as inhibition of Hoxa9 gene expression at 10 uM after 7 days by RT-PCR method relative to control; assay type: cell-based; summary of the method: as §3
[25] = target: T2, Histone-lysine N-methyltransferase 2A/WDR5 (Homo sapiens); assay: Inhibition of MLL1-WDR5 protein-protein interaction in human MV4-11 cells harboring MLL-AF4 fusion protein assessed as inhibition of Hoxa9 gene expression at 2.5 uM after 7 days by RT-PCR method relative to control; assay type: cell-based; summary of the method: as §1

IC50 [1]: > 20000 nM
SMILES: Cc1c(F)ccc(C(=O)Nc2cc([N+](=O)[O-])ccc2N2CCN(c3ccc(F)cc3)CC2)c1Cl

Kd [2]: 7.5 nM
IC50 [4]: 300 nM
SMILES: Cc1c(F)c(N)cc(C(=O)Nc2cc(-c3ccc(NC(=O)C4CCNCC4)cc3)ccc2N2CCN(C)CC2)c1Cl
IC50 [3]: 9200 nM

IC50 [1]: 81.5 nM
SMILES: CCC(=O)Nc1ccc(-c2ccc(N3CCN(C)CC3)c(NC(=O)c3cc(N)c(F)c(C)c3Cl)c2)cc1
IC50 [3]: 6500 nM

inhibition [6]: 50%
inhibition [8]: Dose-dependent effect
inhibition [9]: Active
inhibition [10]: Dose-dependent effect
inhibition [16]: 80%
Kd [2]: 202 nM
inhibition [17]: Dose-dependent effect
IC50 [4]: 1650 nM
inhibition [24]: 80%
inhibition [25]: 50%
SMILES: Cc1c(F)c(N)cc(C(=O)Nc2cc(-c3ccc(N)cc3)ccc2N2CCN(C)CC2)c1Cl
Activity [5]: 5.5%
Activity [7]: 33.55%
Activity [11]: 23.55%
Activity [12]: 7.95%
viability at 5 µM [13]: 58.5%
Activity [14]: 49.75%
Activity [15]: 0.05%
Activity [18]: Dose-dependent effect
IC50 [3]: 17700 nM
viability at 10 µM [19]: 36.3%
viability at 2.5 µM [20]: 70.9%
Activity [21]: 0.15%
Activity [22]: 13.8%
Activity [23]: 0%

IC50 [1]: 1550 nM
SMILES: Cc1c(F)c(N)cc(C(=O)Nc2cc(-c3ccc(NC(=O)CNC(=O)OC(C)(C)C)cc3)ccc2N2CCN(C)CC2)c1Cl
IC50 [3]: 4100 nM

IC50 [1]: > 20000 nM
SMILES: CC(=O)Nc1cc(C(=O)Nc2cc(-c3ccc([N+](=O)[O-])cc3)ccc2N2CCN(C)CC2)c(Cl)c(C)c1F

IC50 [1]: 341 nM
SMILES: Cc1c(F)c(N)cc(C(=O)Nc2cc(-c3ccc(NC(=O)C4CCCCC4)cc3)ccc2N2CCN(C)CC2)c1Cl
IC50 [3]: 3800 nM

Second part, the compound before the results:

SMILES: Cc1c(F)c(N)cc(C(=O)Nc2cc(-c3ccc(NC(=O)C(C)N)cc3)ccc2N2CCN(C)CC2)c1Cl (stereo not given)
IC50 [1]: 15 nM
IC50 [3]: 11100 nM

SMILES: CC(=O)Nc1ccc(-c2ccc(N3CCN(C)CC3)c(NC(=O)c3cc(N)c(F)c(C)c3Cl)c2)cc1
IC50 [1]: 70.1 nM
IC50 [3]: 12500 nM

SMILES: CN1CCN(c2ccc(-c3ccncc3)cc2NC(=O)c2ccc(F)c([N+](=O)[O-])c2)CC1
IC50 [1]: 198 nM

SMILES: Cc1c(F)ccc(C(=O)Nc2cc([N+](=O)[O-])ccc2N2CCN(Cc3ccccc3)CC2)c1Cl
IC50 [1]: > 20000 nM

SMILES: CN1CCN(c2ccc(-c3ccc([N+](=O)[O-])cc3)cc2NC(=O)c2cccc([N+](=O)[O-])c2)CC1
IC50 [1]: 285 nM

SMILES: Cc1c(F)c(N)cc(C(=O)Nc2cc(-c3ccc(NC(=O)CCCNC(=O)OC(C)(C)C)cc3)ccc2N2CCN(C)CC2)c1Cl
IC50 [1]: 80.4 nM
IC50 [3]: 4800 nM

SMILES: CN1CCN(c2ccc(-c3ccc(N)cc3)cc2NC(=O)c2ccc(F)c(N)c2)CC1
IC50 [1]: 13600 nM

SMILES: CN1CCN(c2ccc(-c3ccc([N+](=O)[O-])cc3)cc2NC(=O)c2ccc(F)c([N+](=O)[O-])c2)CC1
IC50 [1]: 1090 nM

SMILES: Cc1c(F)c(N)cc(C(=O)Nc2cc(-c3ccncc3)ccc2N2CCN(C)CC2)c1Cl
IC50 [1]: 18.2 nM

SMILES: CN1CCN(c2ccc(-c3ccncc3)cc2NC(=O)c2ccc(F)c(N)c2)CC1
IC50 [1]: 5800 nM

SMILES: CC(=O)Nc1cc(C(=O)Nc2cc(-c3ccc(N)cc3)ccc2N2CCN(C)CC2)c(Cl)c(C)c1F
IC50 [1]: 3190 nM

SMILES: Cc1c(F)ccc(C(=O)Nc2cc([N+](=O)[O-])ccc2NCCCn2ccnc2)c1Cl
IC50 [1]: > 20000 nM
